Data: ChEMBL document CHEMBL4689842, “EUbOPEN Chemogenomics Library wave 1” (2021)

Test system: Fibroblast
Test: Multiplex assay against human fibroblast
Assay type: toxicity, cell-based
Procedure, shortened: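 Hoechst33342, BioTracker Green Microtubule Cytoskeleton Dye, MitoTracker Red and Annexin V Alexa Fluor 680 were added to live cells at seeding, and imaging on a CQ1 microscope at 37°C and 5% CO2 followed compound addition. Gating by CellPathfinder machine learning separated cells into Hoechst high-intensity objects or normal cells, then normal cells into healthy, pyknosed or fragmented nuclei, then pyknosed cells into mitotic or apoptotic. Per cents of healthy-nucleus cells are reported for the tubulin, mitochondrial-mass and membrane-permeability phenotypes.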

[1] = 12 h, 1 µM, compound concentration 1 uM, replicate 1
[2] = 12 h, 1 µM, compound concentration 1 uM, replicate 2
[3] = 12 h, 10 µM, compound concentration 10 uM, replicate 1
[4] = 12 h, 10 µM, compound concentration 10 uM, replicate 2
[5] = 24 h, 1 µM, compound concentration 1 uM, replicate 1
[6] = 24 h, 1 µM, compound concentration 1 uM, replicate 2
[7] = 24 h, 10 µM, compound concentration 10 uM, replicate 1
[8] = 24 h, 10 µM, compound concentration 10 uM, replicate 2
[9] = 48 h, 1 µM, compound concentration 1 uM, replicate 1
[10] = 48 h, 1 µM, compound concentration 1 uM, replicate 2
[11] = 48 h, 10 µM, compound concentration 10 uM, replicate 1
[12] = 48 h, 10 µM, compound concentration 10 uM, replicate 2

CCC(=O)O[C@]1(C(=O)SCF)[C@H](C)C[C@H]2[C@@H]3C[C@H](F)C4=CC(=O)C=C[C@]4(C)[C@@]3(F)[C@@H](O)C[C@@]21C [FLUTICASONE PROPIONATE]
Population Apoptotic (%) [1]: 71% | Population Fragmented Nuclei (%) [1]: 22% | Population Healthy Nuclei (%) [1]: 45% | Population Hoechst High Intensity Objects (%) [1]: 13% | Population Membrane Permeable-Phenotype (%) [1]: 33% | Population Mitochondria Different-Phenotype (%) [1]: 0% | Population Mitotic Cells (%) [1]: 28% | Population Normal (%) [1]: 86% | Population Pyknosed Nuclei (%) [1]: 31% | Population Tubulin-Different-Phenotype (%) [1]: 40% | Total Cell Count [1]: 76 | Population Fragmented Nuclei (%) [2]: 4% | Population Healthy Nuclei (%) [2]: 78% | Population Hoechst High Intensity Objects (%) [2]: 12% | Population Membrane Permeable-Phenotype (%) [2]: 3% | Population Mitochondria Different-Phenotype (%) [2]: 9% | Population Normal (%) [2]: 87% | Population Pyknosed Nuclei (%) [2]: 16% | Population Tubulin-Different-Phenotype (%) [2]: 9% | Total Cell Count [2]: 68 | Population Apoptotic (%) [3]: 62% | Population Fragmented Nuclei (%) [3]: 26% | Population Healthy Nuclei (%) [3]: 50% | Population Hoechst High Intensity Objects (%) [3]: 16% | Population Membrane Permeable-Phenotype (%) [3]: 38% | Population Mitochondria Different-Phenotype (%) [3]: 30% | Population Mitotic Cells (%) [3]: 37% | Population Normal (%) [3]: 83% | Population Pyknosed Nuclei (%) [3]: 23% | Population Tubulin-Different-Phenotype (%) [3]: 53% | Total Cell Count [3]: 149 | Population Apoptotic (%) [4]: 28% | Population Fragmented Nuclei (%) [4]: 8% | Population Healthy Nuclei (%) [4]: 81% | Population Hoechst High Intensity Objects (%) [4]: 8% | Population Membrane Permeable-Phenotype (%) [4]: 3% | Population Mitochondria Different-Phenotype (%) [4]: 37% | Population Mitotic Cells (%) [4]: 71% | Population Normal (%) [4]: 92% | Population Pyknosed Nuclei (%) [4]: 10% | Population Tubulin-Different-Phenotype (%) [4]: 35% | Total Cell Count [4]: 48 | Population Apoptotic (%) [5]: 66% | Population Fragmented Nuclei (%) [5]: 21% | Population Healthy Nuclei (%) [5]: 62% | Population Hoechst High Intensity Objects (%) [5]: 25% | Population Membrane Permeable-Phenotype (%) [5]: 28% | Population Mitochondria Different-Phenotype (%) [5]: 0% | Population Mitotic Cells (%) [5]: 33% | Population Normal (%) [5]: 74% | Population Pyknosed Nuclei (%) [5]: 16% | Population Tubulin-Different-Phenotype (%) [5]: 34% | Total Cell Count [5]: 75 | Population Apoptotic (%) [6]: 16% | Population Fragmented Nuclei (%) [6]: 3% | Population Healthy Nuclei (%) [6]: 84% | Population Hoechst High Intensity Objects (%) [6]: 11% | Population Membrane Permeable-Phenotype (%) [6]: 11% | Population Mitochondria Different-Phenotype (%) [6]: 11% | Population Mitotic Cells (%) [6]: 83% | Population Normal (%) [6]: 88% | Population Pyknosed Nuclei (%) [6]: 11% | Population Tubulin-Different-Phenotype (%) [6]: 20% | Total Cell Count [6]: 78 | Population Apoptotic (%) [7]: 64% | Population Fragmented Nuclei (%) [7]: 30% | Population Healthy Nuclei (%) [7]: 50% | Population Hoechst High Intensity Objects (%) [7]: 12% | Population Membrane Permeable-Phenotype (%) [7]: 40% | Population Mitochondria Different-Phenotype (%) [7]: 27% | Population Mitotic Cells (%) [7]: 36% | Population Normal (%) [7]: 87% | Population Pyknosed Nuclei (%) [7]: 19% | Population Tubulin-Different-Phenotype (%) [7]: 47% | Total Cell Count [7]: 149 | Population Apoptotic (%) [8]: 58% | Population Fragmented Nuclei (%) [8]: 5% | Population Healthy Nuclei (%) [8]: 78% | Population Hoechst High Intensity Objects (%) [8]: 8% | Population Membrane Permeable-Phenotype (%) [8]: 6% | Population Mitochondria Different-Phenotype (%) [8]: 31% | Population Mitotic Cells (%) [8]: 41% | Population Normal (%) [8]: 91% | Population Pyknosed Nuclei (%) [8]: 16% | Population Tubulin-Different-Phenotype (%) [8]: 25% | Total Cell Count [8]: 59 | Population Apoptotic (%) [9]: 54% | Population Fragmented Nuclei (%) [9]: 41% | Population Healthy Nuclei (%) [9]: 43% | Population Hoechst High Intensity Objects (%) [9]: 24% | Population Membrane Permeable-Phenotype (%) [9]: 25% | Population Mitochondria Different-Phenotype (%) [9]: 0% | Population Mitotic Cells (%) [9]: 45% | Population Normal (%) [9]: 75% | Population Pyknosed Nuclei (%) [9]: 15% | Population Tubulin-Different-Phenotype (%) [9]: 38% | Total Cell Count [9]: 95 | Population Apoptotic (%) [10]: 100% | Population Fragmented Nuclei (%) [10]: 26% | Population Healthy Nuclei (%) [10]: 72% | Population Hoechst High Intensity Objects (%) [10]: 15% | Population Membrane Permeable-Phenotype (%) [10]: 5% | Population Mitotic Cells (%) [10]: 0% | Population Normal (%) [10]: 84% | Population Pyknosed Nuclei (%) [10]: 0% | Population Tubulin-Different-Phenotype (%) [10]: 26% | Total Cell Count [10]: 120 | Population Apoptotic (%) [11]: 75% | Population Fragmented Nuclei (%) [11]: 38% | Population Healthy Nuclei (%) [11]: 47% | Population Hoechst High Intensity Objects (%) [11]: 14% | Population Membrane Permeable-Phenotype (%) [11]: 29% | Population Mitochondria Different-Phenotype (%) [11]: 27% | Population Mitotic Cells (%) [11]: 25% | Population Normal (%) [11]: 85% | Population Pyknosed Nuclei (%) [11]: 14% | Population Tubulin-Different-Phenotype (%) [11]: 48% | Total Cell Count [11]: 167 | Population Apoptotic (%) [12]: 100% | Population Fragmented Nuclei (%) [12]: 29% | Population Healthy Nuclei (%) [12]: 66% | Population Hoechst High Intensity Objects (%) [12]: 35% | Population Membrane Permeable-Phenotype (%) [12]: 11% | Population Mitochondria Different-Phenotype (%) [12]: 17% | Population Mitotic Cells (%) [12]: 0% | Population Normal (%) [12]: 64% | Population Pyknosed Nuclei (%) [12]: 3% | Population Tubulin-Different-Phenotype (%) [12]: 56% | Total Cell Count [12]: 176
